DNMT1 block – DNMT1 (human) enzyme inhibition; AID 588458; 360,000 compounds, 0.83% hits; inhibition (reported as % activation of signal), % at 10 µM; DNMT1 molecular beacon, Hinp1I cleavage, fluorescence; in the data active = inhibition above about 50%
Scp1 inh – inhibitors of human Scp-1 phosphatase; Q9GZU7; inhibition, % at 20 µM; Recombinant Scp1, phosphopeptide, malachite green phosphate absorbance; 340,000 compounds, 0.88% hits; AID 493091;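 active = inhibition above about 50% at 20 µM, limit read from the data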;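 also: plate controls were DMSO wells with enzyme for no effect and wells lacking enzyme for full effect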
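assay system = SCP-1 phosphatase catalytic domain, residues 76-261 | buffer or medium = 50 mM Tris acetate pH 5.5, 0.005% Tween-20, 10 mM MgCl2 | incubation = enzyme reaction 45 min at room temperature, colour 5 min, stabilisation 30 min | signal = Phosphate-binding colour reagent, absorbance read at 630 nm | measure = % inhibition at 20 µM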
STEP block – STEP (human) phosphatase inhibition; 360,000 compounds, 0.25% hits; recombinant STEP, OMFP fluorogenic substrate, fluorescence; inhibition, % at 20 µM; P54829;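 active = inhibition at 20 µM, scaled per plate between control wells, above about 37%, limit read from the data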;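 also: 0% = DMSO with enzyme and substrate and 100% = substrate only without enzyme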
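material = STEP tyrosine phosphatase | reagent = fluorogenic phosphatase substrate OMFP at 25 µM final | doses = single compound dose of 20 µM, 1% DMSO final | schedule = 20 min reaction, room temperature, in the dark | measured by = fluorescence, 480/540 nm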
SUMO1 PPI mod – modulators of human SUMO1-mediated protein-protein interactions | P63165 | SUMO1 binding to a labelled peptide, TR-FRET, 1 h | inhibition, % at 20 µM | 360,000 compounds, 0.33% hits | AID 602429; in the data active = inhibition above about 37%
LMPTP block – blocks human LMPTP phosphatase. P24666. recombinant LMPTP-A, OMFP fluorogenic substrate, fluorescence intensity. inhibition, % at 20 µM. 360,000 compounds, 0.22% hits. AID 651560;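 active = compounds that cut the enzyme signal by at least half of the control window in the single-dose screen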;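 also: plate controls were DMSO wells with enzyme plus substrate for no effect and substrate without enzyme for full effect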
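material = LMPTP-A | quantity = 0.625 nM enzyme | reagent = OMFP substrate, 400 µM final | buffer or medium = Bis-Tris pH 6.0, DTT, detergent | detection = endpoint fluorescence intensity from OMFP dephosphorylation | dosing = single 20 µM dose | read-out basis = % inhibition relative to no-enzyme and uninhibited control wells | control set = no-enzyme and uninhibited controls | timing = 50 min at room temperature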
Scp-1 conf – Scp-1 (human) inhibition, single-dose confirmed. shares compounds with Scp1 inh. recombinant SCP-1 catalytic domain, phosphate release, malachite green absorbance. inhibition, % at 20 µM. 2,500 compounds, 61% hits. AID 540281;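 also: plate controls were DMSO with enzyme for no effect and buffer wells lacking enzyme for full effect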
MG interference – counter-screen for Scp-1 inhibitors: colorimetric interference; shares compounds with Scp1 inh; Colorimetric interference counterscreen, malachite green absorbance 630 nm; apparent inhibition (interference), % at 20 µM; 2,500 tested, under 10 active;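 also: compounds added after enzyme reaction finished so only phosphate colour detection is probed; plate controls were DMSO wells with completed Scp-1 reaction for no effect and substrate wells lacking enzyme for full effect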
Scp-1 Tm shift – validation of human Scp-1 inhibitors by thermal shift binding | Recombinant SCP1, Sypro Orange thermal shift Tm | thermal shift relative to vanadate control, % at 40 µM | 1,500 compounds, 25% hits | shares compounds with Scp1 inh;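 active = substances whose mean melting-temperature shift, as a percentage of the reference inhibitor's shift, reaches about 5.3%, limit read from the data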;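 also: 0% = Tm of DMSO wells and 100% = Tm with sodium orthovanadate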
* = called active by the depositor; . = no result shown. A selection: hits, their analogues and other compounds. The true share with any hit is near 1.7%.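 The calls were made as follows, unless noted: active = inhibition of at least 30% at 20 µM; inactive = the rest.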

SMILES	DNMT1 block	Scp1 inh	STEP block	SUMO1 PPI mod	LMPTP block	Scp-1 conf	MG interference	Scp-1 Tm shift
CC(=O)c1cccc(NC(=O)Cn2nc(-c3ccc(Cl)cc3)ccc2=O)c1	0	51*	-2	-1	0	-16	-18	.
O=C1/C(=C/c2ccco2)CCc2ccccc21	-4	-10	1	-19	0	.	.	.
NC(=O)C(CC(=O)O)NC(=O)[C@@H]1CCOc2c(I)cc([N+](=O)[O-])cc2C(=O)N[C@@H](CCC(=O)O)C(=O)N[C@@H](CO)C(=O)N1 (some centres not stated)	.	29	.	.	.	.	.	.
C[C@H](CO)N1C[C@H](C)[C@@H](CN(C)C(=O)Nc2ccccc2)Oc2ccc(NC(=O)CCN3CCOCC3)cc2C1=O	-1	21	-3	3	-2	.	.	.
CC(=O)NC12CC3CC(C1)CC(C(=O)N(C)CC(=O)Nc1ccc(F)c(F)c1F)(C3)C2	1	-4	-1	2	-1	.	.	.
COc1ccc(C2(c3ccc(OC)cc3)NC(=O)N(CC(=O)NCC(C)c3ccccc3)C2=O)cc1 (configuration not stated)	-11	-14	-2	-1	3	.	.	.
CCOc1ccc(-c2nnn(CC(=O)NCc3ccccc3)n2)cc1	4	57*	1	2	2	-9	-22	.
O=C(NC12CC3CC(CC(C3)C1)C2)c1cnccn1	11	51*	3	-3	0	27	-11	.
Cc1c(CC(=O)N[C@@H](CCCNC(N)=O)C(=O)O)c(=O)oc2cc3oc4c(c3cc12)CCCC4	0	.	1	2	-1	.	.	.
CC1(C(=O)NS(=O)(=O)Cc2ccccc2)CCN1C(=O)Cc1cc(F)ccc1F (configuration not stated)	2	.	-2	1	-3	.	.	.
CC1CCC(C(C)C)C(OCC[N+](C)(C)C)C1 (configuration not stated)	5	58*	-2	2	-3	-10	-10	.
CN(C)S(=O)(=O)c1cccc(NC(=O)COC(=O)/C=C/c2ccco2)c1	32	68*	7	0	2	41*	-13	-19
O=C(COC(=O)c1cc(Br)ccc1O)NC12CC3CC(CC(C3)C1)C2	-3	61*	-2	2	0	-19	-17	.
Cc1[nH]c(=O)c(C#N)c(C)c1CCC(=O)Nc1cc(S(C)(=O)=O)ccc1Cl	-1	58*	-1	-3	-1	2	-8	.
COc1ccc(NC(=O)c2cc3c(COC(C)=O)cnc(C)c3oc2=Nc2cccc(C(=O)O)c2)c(OC)c1	36	89*	98*	12	19	64*	-14	5
COc1ccc(NC(=O)CN(c2ccccc2)S(=O)(=O)N(C)C)cc1Cl	-1	-13	-4	6	1	.	.	.
Cc1nn(-c2ccccc2)c(-c2ccccc2[N+](=O)[O-])c1CC#N	-2	.	-1	-8	0	.	.	.
O=C(Cn1c(=O)oc2cc(S(=O)(=O)N3CCCC3)ccc21)N1CCN(c2ccccc2)CC1	0	69*	5	2	0	-2	-16	.
CC1O[C@@H](OC2C(COC3OC(CO)C(O)[C@H](O)C3O)OC(OC3CC[C@]4(C)C(CC[C@@]5(C)[C@@H]4CC=C4[C@@H]6CC(C)(C)CC[C@]6(CO)C(O)C[C@]45C)C3(C)C)C(O)C2O)C(O)C(O)C1O (some centres not stated)	-1	55*	3	10	8	25	-9	.
O=C(NN1CCOCC1)c1c(-c2ccccc2)sc2ccccc12	9	-3	-1	5	-2	.	.	.
O=C(O)c1cccc2c1/C(=N/Nc1ccc([N+](=O)[O-])cc1[N+](=O)[O-])c1ccccc1-2	-3	86*	17	-4	13	57*	-15	12*
CCN(CC)c1ccc2nc3c4ccccc4c(=O)cc-3oc2c1	.	-1	.	.	.	.	.	.
COc1cc2oc(=O)cc(CN3CCN(c4ccccc4F)CC3)c2cc1Cl	12	.	-4	2	2	.	.	.
CNc1cncc(-c2ccc(O)cc2C)n1	-2	.	-2	-3	1	.	.	.
Cc1cc(C(=O)N/N=C/C=C/c2ccc(Br)cc2)n[nH]1	12	52*	29	0	34	65*	-4	-8
SMILES	DNMT1 block	Scp1 inh	STEP block	SUMO1 PPI mod	LMPTP block	Scp-1 conf	MG interference	Scp-1 Tm shift
Cc1ccc(S(=O)(=O)/N=C2/NC(=O)/C(=C\c3cc(Br)cc(Br)c3O)S2)cc1	21	-10	-3	28	-1	.	.	.
Cc1cccn2c(=O)c(C=O)c(Nc3ccccc3)nc12	9	-5	-2	2	1	.	.	.
O=C(COC(=O)c1cncc(Br)c1)Nc1nnc(-c2ccccc2)o1	27	60*	2	14	7	71*	-12	6.1*
C[C@@H]1CN([C@H](C)CO)C(=O)c2cc(NC(=O)c3ccncc3)ccc2O[C@@H]1CN(C)C(=O)Nc1ccccc1	6	94*	-1	-4	-2	61*	-14	-10
O=C(O)c1cccc(N2C(=O)C3CC=C(Cl)CC3C2=O)c1 (configuration not stated)	42	109*	0	13	-1	57*	-20	-23
Cc1ccc(NC(=O)COc2ccc(/C=N/NC(=O)CSCc3ccccc3)cc2)cc1	2	85*	-1	0	0	70*	-14	-5
O=C(CN1CCN(S(=O)(=O)c2ccc(F)cc2)CC1)N1CCOCC1	1	-7	-4	12	-1	.	.	.
CCN(CC(=O)Nc1ccc2c(c1)OCCO2)C(=O)/C=C/c1ccc([N+](=O)[O-])cc1	1	-7	0	-31	0	.	.	.
CCOc1cc(/C=N/N=C2/NC(=O)C(CC(=O)O)S2)ccc1OS(=O)(=O)c1ccc(C)cc1 (configuration not stated)	-3	-3	4	2	0	.	.	.
Cc1cc(C)c(NC(=S)N(CCc2ccncc2)C(C)C)c(C)c1	-1	61*	17	9	-4	-19	-17	.
O=C(Nc1ccc(Cl)cc1)c1csc([C@@H]2C[C@H](O)[C@@H](CO)O2)n1	14	.	-2	0	0	.	.	.
Cc1cccc(-n2cnc(C(=O)NNC(=S)Nc3ccc(Cl)cc3)c2)n1	-4	-4	4	11	1	.	.	.
COC(=O)CCC(=O)OC1(C)C(=O)C2=COC(c3ccc(OC)cc3)=CC2=C(Br)C1=O (configuration not stated)	.	47	.	.	.	.	.	.
CCOc1cccc(CNc2ccc(O)cc2)c1OCc1ccc(Cl)cc1	-30	0	-4	27	12	.	.	.
C[C@H](CO)N1C[C@H](C)[C@@H](CN(C)Cc2ccc(Cl)c(Cl)c2)Oc2c(NS(=O)(=O)c3cn(C)cn3)cccc2C1=O	-1	59*	0	4	-2	-7	-17	.

Screening results from PubChem.
